Assay results taken from ChEMBL document CHEMBL1221194, “Forward chemical genetic approach identifies new role for GAPDH in insulin signaling” (Nat Chem Biol, 2007).
Activity calls are given as the source filed them. No cut-off for these calls is given here.

Assays:
Caenorhabditis elegans [1] = experiment: inhibition of GAPDH in Caenorhabditis elegans e1370 daf-2 mutant assessed as inhibition of dauer formation relative to control
Procedure, shortened: (§1)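 C. elegans daf-2 (e1370) kept in M9 buffer with 2% E. coli OP50 culture and compound ([…]), 4 d at 25 °C. Young adult-size animals counted in solution.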

[2] = biological target: Glyceraldehyde-3-phosphate dehydrogenase (Mus musculus) (UniProt P16858); experiment: Inhibition of GAPDH in mouse 3T3-L1 cells assessed as 2-NBD-glucose uptake after 15 mins; assay type: cell-based
Procedure, shortened: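 3T3-L1 preadipocytes grown overnight in DMEM with 10% heat-inactivated newborn calf serum, washed and held in PBS 5 min. Compound applied with 2-NBD-glucose ([…]) for 15 min at 37 °C. Cells washed, lysed in 0.1 M potassium phosphate pH 10 with 1% Triton X-100, DMSO added. Fluorescence read at ex 466/em 540 nm.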

[3] = biological target: Glyceraldehyde-3-phosphate dehydrogenase (Oryctolagus cuniculus, UniProt P46406); experiment: Inhibition of rabbit GAPDH glycolytic activity
Procedure, shortened: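 Enzyme source was purified GAPDH from rabbit muscle, assayed in vitro for its glycolytic enzymatic activity. IC50 was reported as the half-maximal inhibitory concentration.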

[4] = biological target: Glyceraldehyde-3-phosphate dehydrogenase (Oryctolagus cuniculus) (UniProt P46406); experiment: Induction of rabbit GAPDH tetramer segregation into monomers at 10 uM after 30 mins by SDS-PAGE
Procedure, shortened: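 Purified rabbit muscle GAPDH was incubated with compound at 0.4, 2 or 10 µM for 30 min at 4 °C. Samples were then chemically cross-linked, resolved by SDS-PAGE and silver-stained. Tetramer and monomer bands were compared.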

[5] = biological target: Glyceraldehyde-3-phosphate dehydrogenase (Mus musculus) (UniProt P16858); experiment: Induction of GAPDH tetramer segregation into monomers in mouse 3T3L1 lysate at […] after 3 hrs by immunoprecipitation method
[6] = Activation of PI3K assessed as tyrosine phosphorylation of p85 subunit
[7] = biological target: Glyceraldehyde-3-phosphate dehydrogenase (Mus musculus) (UniProt P16858); experiment: Inhibition of GAPDH in mouse 3T3L1 lysate assessed as inhibition of conversion of Ptdlns(3, 4, 5)P3 to PIP2 by fluorescent phosphoinositide TLC
Procedure, shortened: (§2)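 3T3-L1 preadipocyte lysate (5 µl) in 50 mM ammonium carbonate pH 8.0 with 2 mM DTT. Compound present, reaction started with C6-NBD6-PtdIns(3,4,5)P3 or PtdIns(4,5)P2, run 2 h at 25 °C. Products resolved by TLC on oxalate-treated silica. Hydrolyzed spot quantified as fraction of total fluorescence; s.d. from two independent experiments.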

3T3-L1 [8] = experiment: Inhibition of conversion of Ptdlns(3, 4, 5)P3 to PIP2 in GAPDH depleted mouse 3T3L1 lysate by fluorescent phosphoinositide TLC; assay type: functional
Procedure, shortened: (§3)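 3T3-L1 lysate immunodepleted of GAPDH, run in 25 µl ammonium carbonate/DTT buffer pH 8.0 with fluorescent PtdIns(3,4,5)P3 or PtdIns(4,5)P2 substrate. Run with or without exogenous GAPDH ([…]), compound tested in the presence of GAPDH, 2 h at 25 °C. Sampled every 20 min and resolved by TLC. Hydrolyzed/total spot fluorescence; two independent experiments.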

[9] = biological target: Glyceraldehyde-3-phosphate dehydrogenase (Mus musculus) (UniProt P16858); experiment: Inhibition of GAPDH in mouse 3T3L1 lysate assessed as inhibition of conversion of Ptdlns(4, 5)P2 to PIP by fluorescent phosphoinositide TLC; procedure, shortened: as §2
3T3-L1 [10] = experiment: Inhibition of conversion of Ptdlns(4, 5)P2 to PIP in GAPDH depleted mouse 3T3L1 lysate by fluorescent phosphoinositide TLC; assay type: functional; procedure, shortened: as §3
[11] = biological target: Glyceraldehyde-3-phosphate dehydrogenase (Mus musculus) (UniProt P16858); experiment: Inhibition of GAPDH in mouse 3T3L1 […] assessed as increase in Ptdlns(4, 5)P2 level by immunofluorescence method
Procedure, shortened: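 Whole 3T3-L1 cells given compound in PBS for 1 min, DMSO as control, then fixed in 4% formaldehyde. Stained with antibody to PtdIns(4,5)P2 and imaged by fluorescence microscopy (ex 488/em 510 nm). Intensity normalized to DMSO control; s.d. from 15 images over three independent experiments.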

[12] = biological target: Glyceraldehyde-3-phosphate dehydrogenase (Oryctolagus cuniculus) (UniProt P46406); experiment: Inhibition of rabbit GAPDH glycolytic activity at > 50 uM
Caenorhabditis elegans [13] = experiment: inhibition of GAPDH in Caenorhabditis elegans e1370 daf-2 mutant assessed as inhibition of dauer formation; procedure, shortened: as §1
[14] = biological target: Glyceraldehyde-3-phosphate dehydrogenase (Homo sapiens, UniProt P04406); experiment: Inhibition of GAPDH
Procedure, shortened: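 Purified rabbit muscle GAPDH was tested in vitro for its glycolytic enzymatic activity. The read-out was the half-maximal inhibitory concentration.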

Sequence of Glyceraldehyde-3-phosphate dehydrogenase (Oryctolagus cuniculus) (P46406 whole entry, looked up): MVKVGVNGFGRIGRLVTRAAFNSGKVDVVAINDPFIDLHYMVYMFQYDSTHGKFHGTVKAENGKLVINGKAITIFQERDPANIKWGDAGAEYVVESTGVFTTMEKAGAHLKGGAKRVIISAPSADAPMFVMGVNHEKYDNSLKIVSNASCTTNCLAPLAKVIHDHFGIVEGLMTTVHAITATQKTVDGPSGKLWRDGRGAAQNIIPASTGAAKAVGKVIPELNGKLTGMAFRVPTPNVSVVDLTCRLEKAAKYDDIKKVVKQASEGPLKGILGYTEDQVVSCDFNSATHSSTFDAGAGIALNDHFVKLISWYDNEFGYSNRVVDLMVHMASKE
Sequence of Glyceraldehyde-3-phosphate dehydrogenase (Mus musculus) (P16858 whole entry): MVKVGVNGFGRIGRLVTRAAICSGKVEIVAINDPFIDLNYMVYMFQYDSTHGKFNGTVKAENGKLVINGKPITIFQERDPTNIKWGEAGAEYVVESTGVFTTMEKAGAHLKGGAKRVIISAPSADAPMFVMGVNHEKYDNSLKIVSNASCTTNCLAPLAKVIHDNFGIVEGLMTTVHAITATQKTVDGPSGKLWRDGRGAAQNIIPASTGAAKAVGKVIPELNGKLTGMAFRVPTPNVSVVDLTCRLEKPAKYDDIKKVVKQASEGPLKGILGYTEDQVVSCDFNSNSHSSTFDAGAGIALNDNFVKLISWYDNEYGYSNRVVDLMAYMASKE
Sequence of Glyceraldehyde-3-phosphate dehydrogenase (Oryctolagus cuniculus, UniProt P46406) (P46406 whole entry): as the sequence (P46406 whole entry, looked up) above
Sequence of Glyceraldehyde-3-phosphate dehydrogenase (Homo sapiens, UniProt P04406) (P04406 whole entry): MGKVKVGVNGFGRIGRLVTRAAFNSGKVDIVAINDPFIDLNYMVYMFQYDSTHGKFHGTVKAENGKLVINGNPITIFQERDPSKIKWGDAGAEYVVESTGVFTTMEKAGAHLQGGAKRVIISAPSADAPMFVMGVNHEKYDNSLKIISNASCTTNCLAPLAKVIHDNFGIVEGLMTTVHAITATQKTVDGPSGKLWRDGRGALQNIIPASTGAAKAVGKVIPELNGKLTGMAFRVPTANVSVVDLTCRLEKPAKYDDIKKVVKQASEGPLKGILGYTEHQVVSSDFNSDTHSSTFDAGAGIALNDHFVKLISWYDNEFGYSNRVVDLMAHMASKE

For `O=C(NCCOCCOCCNc1nc(NCCc2ccc(O)c(O)c2)nc(Nc2ccccc2)n1)c1ccccc1`, which inhibition (Caenorhabditis elegans [1]) is on record?
The inhibition was 18%.

What about the inhibition [2] of the same molecule?
Its inhibition is “Dose-dependent effect”.

And the IC50 [3]?
Its IC50 is 15 µM.

What about the Activity [4] of the same molecule?
Its Activity is “Active”.

What about the Activity [5] of the same molecule?
Its Activity is “Active”.

What about the Activity [6] of the same molecule?
Its Activity is “inactive”.

And the inhibition [7]?
The inhibition was “Active”.

What about the inhibition (3T3-L1 [8]) of the same molecule?
The inhibition was “Active”.

And the inhibition [9]?
Its inhibition is “Active”.

And the inhibition (3T3-L1 [10])?
The inhibition was “inactive”.

And the inhibition [11]?
The inhibition was “Active”.

Which Activity [4] does the source give for `C#CCN(C)[C@H](C)Cc1ccccc1` here?
Its Activity is “inactive”.

For `CCCCNc1nc(NCCOCCOCCNC(=O)c2ccccc2)nc(NCc2ccccn2)n1`, which inhibition [2] is on record?
Its inhibition is “inactive”.

What about the inhibition [12] of the same molecule?
Its inhibition is “inactive”.

And the Activity [4]?
The Activity was “inactive”.

What about the inhibition [7] of the same molecule?
The inhibition was “inactive”.

And the inhibition (3T3-L1 [8])?
The inhibition was “inactive”.

What about the inhibition [11] of the same molecule?
Its inhibition is “inactive”.

And the inhibition (Caenorhabditis elegans [13])?
Its inhibition is “inactive”.

What does the source list for `NCCc1cc(O)c(O)cc1O` [OXIDOPAMINE]?
inhibition [2]: inactive; IC50 [14]: 8 µM; Activity [4]: inactive
